Shown are actives, neighbours in structure and some others; about 1.6% of the full set was active somewhere.
NOD2-RIPK2 inh – NOD2-RIPK2 protein interaction inhibition. CHO BLA complementation NOD2-RIPK2, CCF4 ratio. inhibition, % at 4.98 µM. 0.38% of 360,000 active. AID 624267. O43353; in the data active = inhibition above about 21%
TLR4-MyD88 BLA – inhibitors of human TLR4-MyD88 binding; O00206+Q99836; HeLa CL3-4 TLR4/MyD88 BLA complementation, FRET ratio; inhibition, % at 8.4 µM; 0.18% of 200,000 active; in the data active = inhibition above about 25%
B2AR ag – activates human beta-2 adrenergic receptor causing internalization; P07550; Am2.2-beta2AR cells, FAP receptor internalization, flow cytometry; response, % (test concentration not listed); 0.43% of 340,000 active;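 active = response above a set limit, near 3 SD of response in nonfluorescent compounds, cut at about 42% in these data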
Target sequence (P07550 whole entry, looked up): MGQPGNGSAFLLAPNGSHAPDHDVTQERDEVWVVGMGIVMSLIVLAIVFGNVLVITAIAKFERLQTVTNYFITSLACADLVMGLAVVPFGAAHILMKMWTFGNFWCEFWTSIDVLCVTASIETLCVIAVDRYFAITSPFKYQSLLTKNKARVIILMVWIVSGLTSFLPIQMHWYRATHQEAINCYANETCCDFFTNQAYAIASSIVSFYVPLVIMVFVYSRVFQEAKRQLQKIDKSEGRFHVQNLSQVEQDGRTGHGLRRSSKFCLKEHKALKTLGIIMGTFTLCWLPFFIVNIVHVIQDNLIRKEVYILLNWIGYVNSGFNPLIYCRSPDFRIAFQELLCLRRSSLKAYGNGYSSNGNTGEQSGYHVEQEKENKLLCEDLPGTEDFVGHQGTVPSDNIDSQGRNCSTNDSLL
Dynein transport – dynein cargo transport inhibition. 3617.4 mouse cells, GR-EGFP nuclear translocation imaging; test concentration mostly 20 µM; stimulated with dexamethasone, 1 µM; stronger effect = lower value. z-score, hits read low. 0.47% of 220,000 active. AID 1381;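 active = plate z-score of nuclear minus cytoplasmic receptor signal below a set negative limit, without overly bright fluorescence or cell loss, cut at about -3.5 in these data, passing the limit was not always enough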;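 also: z-score of nuclear minus cytoplasmic ring GR-EGFP intensity difference per well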
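Medium: Induction medium lacking tetracycline, stripped serum | Probe or stimulus: 1.0 µM final dexamethasone stimulus | Schedule: 48 h induction, then 1 h compound, then 30 min agonist, 37 °C | Signal: Automated 10x imaging of fixed Hoechst-stained cells | Evaluation: Per-cell GR-EGFP intensity, nucleus versus surrounding cytoplasmic ring, well-averaged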
ABHD5 PLIN5 PPI – ABHD5-PLIN5 protein interaction inhibition | inhibition, % at 4 µM | 0.78% of 360,000 active | Split G. princeps luciferase complementation, luminescence, 4 h;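 active = inhibition above the mean inhibition across every tested compound plus 3 SD, cut at about 22% in these data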
TLR9-MyD88 block – inhibitors of human TLR9-MyD88 binding; Q9NR96+Q99836; inhibition, % at 4.98 µM; 0.21% of 340,000 active; CHO BLA complementation TLR9-MyD88, CCF4 FRET ratio;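 active = inhibition above the mean over all tested compounds plus 3 SD, cut at about 21% in these data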
A number is an active result; i = inactive; nt = no result given.

SMILES	NOD2-RIPK2 inh	TLR4-MyD88 BLA	B2AR ag	Dynein transport	ABHD5 PLIN5 PPI	TLR9-MyD88 block
CCC1(C)CC(C#N)(C#N)C(=O)NC1=O (configuration not stated)	i	nt	nt	nt	i	nt
CC(Oc1cc2oc(=O)c3c(c2cc1Cl)CCC3)C(=O)NCCCN1CCCC1=O (configuration not stated)	i	nt	i	nt	i	i
NC(N)=N/N=C/c1ccc(OCc2ccccc2Cl)cc1	i	i	53	i	i	i
CC(C)(C)C1C/C(=C/c2ccccn2)C(=O)/C(=C/c2ccccn2)C1 (configuration not stated)	27.2	i	85.0	-4.88	71.8	i
C#CCOCCOCCOCCNc1nc(N2CCOCC2)nc(N2CCN(C(=O)CCCCCCCCCCNC(=O)[C@@H]([C@H](C)CC)n3cc(CCCCCN)nn3)CC2)n1	i	nt	i	nt	27	i
Cn1nc([N+](=O)[O-])nc1Sc1nnc(-c2ccccc2)o1	i	i	i	-3.7	i	i
Cc1cccc(C2=NN(c3ccc(Br)cc3)[C@@H](C(=O)N3CCOC3=O)[C@@H]2c2ccc(F)cc2)c1	i	i	i	i	i	i
CCC(C)(C)n1nnnc1CN(Cc1ccco1)Cc1cc2cc3c(cc2[nH]c1=O)OCO3	i	i	i	i	22.7	i
CC1(c2nnnn2-c2ccc3c(c2)OCCO3)CCC(=O)N1CCc1ccc(O)cc1 (configuration not stated)	i	nt	nt	nt	i	nt
O=C(COC(=O)c1ccc2c(c1)OCO2)NC1CCCCC1	i	nt	i	nt	i	i
CCn1c(SCC(=O)N(C)CCC#N)nc2cc(S(=O)(=O)N3CCOCC3)ccc21	i	nt	i	nt	23	i
CCCCCNC(=O)C(C#N)c1nc2ccccc2nc1N1CCCC1 (configuration not stated)	i	i	i	i	i	i
Cc1nc2ccc(NC(=O)C3(C)CCCN(C(C)C)C3)cc2o1 (configuration not stated)	i	nt	nt	nt	i	nt
CC(=O)N1C[C@@H](CO)[C@@H](N(C)C(=O)C(C)(C)C)C[C@H]1c1ccccc1	i	nt	nt	nt	i	nt
COc1cc(/C=N/O)ccc1OCc1ccc(Cl)cc1	nt	i	nt	i	nt	nt
CCOC(=O)CSc1nnc(C)c(=O)[nH]1	i	i	i	i	i	i
O=C(O)c1cc(N2N=C(C(F)(F)F)/C(=C/C=C/c3ccco3)C2=O)ccc1Cl	i	i	i	i	22.4	i
Cc1ccc(NS(=O)(=O)N2CCCCC2)cc1	i	nt	i	nt	i	i
C#CCOCCOCCOCCNc1nc(N2CCN(C(=O)CCCCCCCCCCNC(=O)[C@H]([C@@H](C)CC)n3cc(CCCCCN)nn3)CC2)nc(N2CCN(C(=O)CCCCCCCCCCNC(=O)[C@H](CO)n3cc(CCCCCN)nn3)CC2)n1	i	nt	i	nt	39	i
COc1cccc(NC(=O)C2(C)CCN2CCc2ccccc2)c1 (configuration not stated)	i	nt	nt	nt	i	nt
CN(C)c1nc(=NCc2cccs2)ss1	i	nt	i	nt	77.8	i
CCOc1cc(/C=N/N=C(N)N)ccc1OCc1ccc(Cl)cc1	i	i	45.8	i	i	i
COc1cc2c(OC(C)=O)c3c(c(-c4ccc5c(c4)OCO5)c2cc1OC)C(=O)OC3	i	i	59	i	i	i
CCOC(=O)n1c(=O)n(Cc2ccccc2)c2ccccc21	i	i	i	i	i	i
C=CCN1C(=O)/C(=C/c2ccsc2)SC1=S	i	i	43.7	i	i	i
SMILES	NOD2-RIPK2 inh	TLR4-MyD88 BLA	B2AR ag	Dynein transport	ABHD5 PLIN5 PPI	TLR9-MyD88 block
COCCn1nnnc1CN(Cc1ccco1)Cc1cc2cc3c(cc2[nH]c1=O)OCO3	i	i	i	i	22.1	i
O=C(CC(Nc1ccc(Cl)cc1)C(=O)O)c1ccccc1 (configuration not stated)	i	i	i	i	22.1	i
CCC(C)(C)n1nnnc1CN(Cc1ccc(Cl)cc1)Cc1ccco1	i	i	i	i	i	i
CCCCn1nnc(NC(=S)NC(=O)c2ccc(OCC)c([N+](=O)[O-])c2)n1	i	nt	i	nt	i	i
O=C(O)Cn1c2c(c3ccccc31)CSc1ccc(Cl)cc1-2	i	nt	i	nt	22.8	i
CNc1ncnc2c1ncn2[C@H]1CN(Cc2cccc3ccccc23)C[C@@H](CO)O1	i	nt	nt	nt	i	nt
CCOc1ccc(/C=C/c2[nH]c(=O)[nH]c(=O)c2[N+](=O)[O-])cc1	i	nt	i	nt	i	i
Cn1cnc2nc(Cl)nc(Cl)c21	i	nt	62	nt	i	i
c1ccc2c(C(c3nnnn3-c3ccc4c(c3)OCCO4)N3CCCCC3)ccnc2c1 (configuration not stated)	i	nt	nt	nt	i	nt
CCCCc1ccc(NC(=S)Nc2ccc(Nc3ccc(OC)cc3)cc2)cc1	i	i	56	i	i	i
C=C1CC(COc2cc(=O)oc3ccccc23)(c2ccccc2)OC1=O (configuration not stated)	i	nt	72	nt	i	i
CC(=O)Nc1cccc(C(=O)/C=C/c2ccc[nH]2)c1	i	nt	i	i	i	i
COc1cccc(CC(=O)Nc2ccc(S(=O)(=O)N3CCCCC3)cc2)c1	i	nt	i	nt	i	i
CSC1=NSC2=NC(=O)/C(=C\c3ccc(OC(=O)c4ccco4)cc3)C(=N)N12	i	nt	43	nt	i	i
O=C(/C=C/[C@H]1O[C@@H](n2ccc(=O)[nH]c2=O)[C@H](O)[C@@H]1O)NCc1ccc2c(c1)OCO2	i	nt	nt	nt	i	nt
O=c1oc2ccccc2c(N2CCCC2)c1CN1CCCC1	i	i	i	i	i	i
CCOC(=O)c1c(-c2ccc(-c3ccccc3)cc2)csc1NC(=O)C1C2CCC(O2)C1C(=O)O (configuration not stated)	i	i	i	i	34.3	i
Cc1cc(C)c2nc(Cl)c(CN(Cc3ccco3)C(=O)Nc3ccccc3C)cc2c1	i	i	42.5	i	i	i
O=C(N/N=C/c1cccc([N+](=O)[O-])c1)c1cc[n+](CCO)cc1	i	nt	46	nt	i	i
COc1ccccc1CNC(=O)/C=C/c1ccc(Br)o1	i	i	71	i	i	i
CC(C)CC1C(=O)N(Cc2cn(CCC3OCCO3)nn2)CCS(=O)(=O)N1Cc1ccc(-c2ccncc2)cc1 (configuration not stated)	i	nt	nt	nt	i	i
C#CCOCCOCCOCCNc1nc(N2CCN(C(=O)CCCCCCCCCCNC(=O)Cn3cc(C[C@@H](C)O)nn3)CC2)nc(N2CCN(C(=O)CCCCCCCCCCNC(=O)[C@@H](CCC(=O)O)n3cc(CCCCCN)nn3)CC2)n1	i	nt	i	nt	i	i
O=C(O)c1cccc(-n2c(/C=C/c3ccccc3)nc3ccccc3c2=O)c1	i	nt	i	nt	i	i
